Tests used:
[1] = system: U937 cells; experiment: CellTiter-Glo Luminescent cell viability assay; assay type: cell-based, human; details: for inhibition at 25 µM / inhibition at 50 µM / inhibition at 100 µM / inhibition at 200 µM: Homo sapiens, U-937, 72 h, read-out: Percent inhibition at different concentrations of compounds (antiproliferative); for Percent inhibition at different concentrations of compounds (antiproliferative): U937 cells, 72 h, relative to Mitomycin C = 100%
Summary of the method: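 Human myeloid leukaemia U937 cells exposed to a range of test compound concentrations for 72 h, with Mitomycin C as positive control and DMSO diluent as negative control. CellTiter-Glo reagent added at an equal volume to the medium, mixed 2 min for lysis, then held 10 min at room temperature before luminescence was read. Viability was computed as RLU test ×100/RLU control. Half-maximal inhibitory concentration was fitted from the dose series.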

[2] = LDH release cytotoxicity assay; assay type: cell-based; details: human, U937 cells
Summary of the method: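 U937 cells were plated in 96-well format and given various test compound concentrations, with Triton X100 as positive cytotoxicity control, for 4 h at 37 °C. Plates were spun 5 min at 1000 RPM, and supernatant was moved to a fresh plate with LDH detection reagent for 10 min at room temperature in the dark. Optical density was then read, and half-maximal concentration was derived from the doses.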

Compound | inhibition at 25 µM [1] | inhibition at 50 µM [1] | inhibition at 100 µM [1] | inhibition at 200 µM [1] | inhibition at 4 h, 12.5 µM [2] | inhibition at 4 h, 25 µM [2] | inhibition at 4 h, 50 µM [2] | inhibition at 4 h, 100 µM [2] | Percent inhibition at different concentrations of compounds (antiproliferative) ([1]; 25 μM) | Percent inhibition at different concentrations of compounds (antiproliferative) ([1]; 50 μM) | Percent inhibition at different concentrations of compounds (antiproliferative) ([1]; 100 μM) | Percent inhibition at different concentrations of compounds (antiproliferative) ([1]; 200 μM)
COC(=O)COc1ccc(NC(=O)C2(c3cccc(C)c3)CC2)cc1 [Compound 8f, Methyl 2-(4-(1-(m-tolyl)cyclopropane-1-carboxamido)phenoxy)acetate] | 34% | 36% | 32% | 100% | -1% | -1% | 0% | 0% |  |  |  | 
COC(=O)COc1ccc(NC(=O)C2(c3cccc(Br)c3)CC2)c(C)c1 [Compound 8r, Methyl 2-(4-(1-(3-bromophenyl)cyclopropane-1-carboxamido)-3-methylphenoxy)acetate] | 27% | 84% | 100% | 101% | -1% | -1% | 1% | -2% |  |  |  | 
COC(=O)COc1cccc(NC(=O)C2(c3cccc(Br)c3)CC2)c1 [Compound 8p, Methyl 2-(3-(1-(3-bromophenyl)cyclopropane-1-carboxamido)phenoxy)acetate] | 37% | 60% | 101% | 102% | 0% | -1% | 0% | 0% |  |  |  | 
COC(=O)COc1ccc(NC(=O)C2(c3ccc(F)cc3)CC2)cc1 [Compound 8j, Methyl 2-(4-(1-(4-fluorophenyl)cyclopropane-1-carboxamido)phenoxy)acetate] | -12% | 39% | 76% | 101% | 0% | -1% | -2% | -1% |  |  |  | 
COC(=O)COc1ccc(NC(=O)C2(c3ccccc3)CC2)c(C)c1 [Compound 8c, Methyl 2-(3-methyl-4-(1-phenylcyclopropane-1-carboxamido)phenoxy)acetate] | 37% | 63% | 102% | 101% | 0% | -1% | 0% | -1% |  |  |  | 
COC(=O)COc1ccc(NC(=O)C2(c3ccccc3)CC2)cc1 [Compound 8b, Methyl 2-(4-(1-phenylcyclopropane-1-carboxamido)phenoxy)acetate] | 41% | 44% | 102% | 101% | -2% | -3% | -2% | -2% |  |  |  | 
COC(=O)COc1ccc(NC(=O)C2(c3ccc(Cl)cc3)CC2)c(C)c1 [Compound 8n, Methyl 2-(4-(1-(4-chlorophenyl)cyclopropane-1-carboxamido)-3-methylphenoxy)acetate] | 28% | 33% | 101% | 101% | 0% | -1% | 1% | -1% |  |  |  | 
COC(=O)COc1ccc(NC(=O)C2(c3ccccc3)CC2)cc1Br [Compound 8d, Methyl 2-(2-bromo-4-(1-phenylcyclopropane-1-carboxamido)phenoxy)acetate] | 15% | 24% | 100% | 101% | -1% | 0% | 3% | -3% |  |  |  | 
COC(=O)COc1cccc(NC(=O)C2(c3ccc(Cl)cc3)CC2)c1 [Compound 8l, Methyl 2-(3-(1-(4-chlorophenyl)cyclopropane-1-carboxamido)phenoxy)acetate] | 63% | 96% | 101% | 102% | -1% | -1% | 0% | 2% |  |  |  | 
Methyl 2-(4-(1-(3-bromophenyl)cyclopropane-1-carboxamido)-3-methylphenoxy)acetate [Compound 8q] |  |  |  |  |  |  |  |  | 26% | 45% | 102% | 102%
COC(=O)COc1cccc(NC(=O)C2(c3ccc(OC)cc3)CC2)c1 [Compound 8h, Methyl 2-(3-(1-(4-methoxyphenyl)cyclopropane-1-carboxamido)phenoxy)acetate] | 17% | 80% | 98% | 100% | 0% | 3% | 0% | -2% |  |  |  | 
COC(=O)COc1ccc(NC(=O)C2(c3ccc(Cl)cc3)CC2)cc1Br [Compound 8o, Methyl 2-(2-bromo-4-(1-(4-chlorophenyl)cyclopropane-1-carboxamido)phenoxy)acetate] | 52% | 77% | 102% | 102% | 0% | -2% | -2% | -4% |  |  |  | 
COC(=O)COc1ccc(NC(=O)C2(c3ccc(F)cc3)CC2)c(C)c1 [Compound 8k, Methyl 2-(4-(1-(4-fluorophenyl)cyclopropane-1-carboxamido)-3-methylphenoxy)acetate] | 32% | 74% | 101% | 102% | 0% | 0% | -1% | 4% |  |  |  | 
COC(=O)COc1cccc(NC(=O)C2(c3ccccc3)CC2)c1 [Compound 8a, Methyl 2-(3-(1-phenylcyclopropane-1-carboxamido)phenoxy)acetate] | 28% | 28% | 102% | 100% | -1% | 2% | 2% | 1% |  |  |  | 
COC(=O)COc1ccc(NC(=O)C2(c3ccc(Cl)cc3)CC2)cc1 [Compound 8m, Methyl 2-(4-(1-(4-chlorophenyl)cyclopropane-1-carboxamido)phenoxy)acetate] | 39% | 49% | 99% | 101% | -1% | 1% | 1% | 0% |  |  |  | 
COC(=O)COc1ccc(NC(=O)C2(c3ccc(OC)cc3)CC2)cc1 [Compound 8i, Methyl 2-(4-(1-(4-methoxyphenyl)cyclopropane-1-carboxamido)phenoxy)acetate] | 28% | 38% | 80% | 101% | -3% | 0% | -2% | -2% |  |  |  | 
COC(=O)COc1ccc(NC(=O)C2(c3ccc(Cl)c(Cl)c3)CC2)cc1 [Compound 8s, Methyl 2-(4-(1-(3,4-dichlorophenyl)cyclopropane-1-carboxamido)phenoxy)acetate] | 40% | 64% | 102% | 102% | 4% | 0% | -1% | 0% |  |  |  | 
COC(=O)COc1ccc(NC(=O)C2(c3cccc(C)c3)CC2)c(C)c1 [Compound 8g, Methyl 2-(3-methyl-4-(1-(m-tolyl)cyclopropane-1-carboxamido)phenoxy)acetate] | 18% | 25% | 89% | 100% | 0% | 0% | 1% | 0% |  |  |  | 
COC(=O)COc1cccc(NC(=O)C2(c3cccc(C)c3)CC2)c1 [Compound 8e, Methyl 2-(3-(1-(m-tolyl)cyclopropane-1-carboxamido)phenoxy)acetate] | 46% | 45% | 59% | 101% | -3% | -4% | -1% | -1% |  |  |  | 

Reference: PMC9898299 (Heliyon, 2023)
